A short description of data set [1]: Chemical stability of the compound assessed as half life at pH 4 to 10. In kind it is physicochemical. The following applies: buffer.
Data set [2] can be described thus: Photolytic stability of the compound in phosphate buffer at pH 7 up to 4 hrs by LC-UV-MS analysis. In kind it is physicochemical. The following applies: pH 7, 4 h.
The nature of data set [3]: Clearance in rat at 2 mg/kg, iv. In kind it is ADME, organism-based. Also noted: dose 2 mg/kg, route intravenous. The following applies: in vivo. Put shortly: (§1)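 Rats dosed intravenously at 2 mg/kg, n = 2 animals. Clearance is reported in ml/min/kg, half-life in h and steady-state volume of distribution in l/kg.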
Data set [4] in a line: Volume of distribution at steady state in rat at 2 mg/kg, iv. Format: ADME, organism-based. Also noted: dose 2 mg/kg, route intravenous. The following applies: in vivo, read-out: Vdss. Put shortly: as §1
A short description of data set [5]: Half life in rat at 2 mg/kg, iv. As to conditions: in vivo. The arrangement: dose 2 mg/kg, route intravenous. In kind it is ADME, organism-based. Put shortly:
as §1

Data set [6] is described as follows: Intrinsic clearance in Sprague-Dawley rat hepatocytes measured per 10^6 cells. Format: ADME, cell-based, Liver, Hepatocyte.
Data set [7] is described as follows: Intrinsic clearance in human liver microsomes. In kind it is ADME, Microsome. In general terms: Liver microsomes are a subcellular fraction often used to study metabolism.

What is called half-life is the time needed for the level to fall by half in the phase considered. Consider `Cc1ccc(Oc2ccc(C(=O)NCc3ccncc3)cc2)cc1`, for which the half-life in data set [1] was above 41.7 days.

As to `O=C(NCc1ccncc1)c1ccc(Oc2ccccc2)cc1`, in data set [1], the half-life is above 41.7 days. Moreover, the Stability entry in data set [2] is “Stable”.

For `O=C(NCc1ccncc1)c1ccc(OCc2ccccc2)cc1`, in data set [1], the half-life is above 41.7 days. Moreover, the Stability result in data set [2] is listed as “Stable”.

Take `O=C(NCc1ccncc1)c1ccc(Oc2ccc(C#C[C@]3(O)CN4CCC3CC4)cc2)cc1`: the half-life in data set [1] is above 41.7 days. Also, the Stability entry in data set [2] is recorded as “Stable”.

With `Cc1ccc(Oc2ccc(C(=O)NCc3cccnc3)cc2)cc1`, in data set [1], the half-life was above 41.7 days.

Turning to `Cc1ccc(Oc2ccc(C(=O)NCc3ccccc3)cc2)cc1`, the half-life in data set [1] is above 41.7 days.

Regarding `COc1cccc(CNC(=O)c2ccc(Oc3ccc(C)cc3)cc2)c1`, in data set [1], the half-life was above 41.7 days.

On to `Cc1ccc(Oc2ccc(C(=O)N(C)Cc3ccncc3)cc2)cc1`, for which the half-life in data set [1] was above 41.7 days.

Turning to `Cc1ccc(Oc2ccc(C(=O)NCCc3ccncc3)cc2)cc1`, in data set [1], the half-life was above 41.7 days.

As for `Cc1ccc(Oc2ccc(C(=O)NCC3CCCCC3)cc2)cc1`, the half-life in data set [1] was above 41.7 days.

On to `Cc1ccc(Oc2ccc(C(=O)NCCO)cc2)cc1`, for which the half-life in data set [1] was above 41.7 days.

Consider `Cc1ccc(Oc2ccc(C(=O)NCCCN(C)C)cc2)cc1`, for which, in data set [1], the half-life is above 41.7 days. The Stability result in data set [2] was “Stable”.

Regarding `CNC(=O)c1ccc(Oc2ccc(C)cc2)cc1`, in data set [1], the half-life was above 41.7 days. In addition, in data set [2], the Stability result was “Stable”.

For `COc1ccc(C(=O)NCc2ccncc2)cc1`, the half-life in data set [1] was above 41.7 days. In data set [2], the Stability entry is “Stable”.

Consider `O=C(NCc1ccncc1)c1ccc(-c2ccccc2)cc1`, for which the half-life in data set [1] was above 41.7 days. Also, in data set [2], the Stability entry is recorded as “Stable”.

On to `O=C(NCc1ccncc1)c1ccc(OCCc2ccccc2)cc1`, for which the half-life in data set [1] was above 41.7 days. The Stability entry in data set [2] is reported as “Stable”.

For the compound `O=C(NCc1ccncc1)c1ccc(Oc2ccc([N+](=O)[O-])cc2)cc1`, the half-life in data set [1] is above 41.7 days. Also, the Stability entry in data set [2] is on record as “Stable”.

For `COc1cc(Oc2ccc(C(=O)NCc3ccncc3)cc2)ccc1[N+](=O)[O-]`, in data set [1], the half-life is above 41.7 days. Moreover, the Stability result in data set [2] was “Stable”.

Regarding `N#Cc1ccccc1Oc1ccc(C(=O)NCc2ccncc2)cc1`, the half-life in data set [1] was above 41.7 days. In data set [2], the Stability result was “Stable”.

With `CNC(=O)c1ccc(Oc2ccc(C(=O)NCc3ccncc3)cc2)cc1`, in data set [1], the half-life was above 41.7 days. Further, the Stability result in data set [2] was “Stable”.

In the case of `O=C(NCc1ccncc1)c1ccc(Oc2ccc(/C=C/C3=CN4CCC3CC4)cc2)cc1`, the half-life in data set [1] is above 41.7 days. For the same compound, the Stability result in data set [2] is “Stable”.

Turning to `O=C(NCc1ccncc1)c1ccc(Oc2ccc(C#C[C@@]3(O)CN4CCC3CC4)cc2)cc1`, the half-life in data set [1] is above 41.7 days. Besides, the Stability entry in data set [2] was “Stable”.

For orientation: clearance means the volume of plasma or blood freed of the substance per unit of time. Higher therefore signals a high capacity for elimination. For orientation: hepatocyte CLint means the capacity of the preparation to metabolise the compound, expressed as a volume cleared per time. For orientation: microsomal CLint means a measure of how fast metabolising enzymes remove a compound, apart from limits set by blood flow. As to `O=C(NCc1ccncn1)c1ccc(Oc2ccc(C#C[C@]3(O)CN4CCC3CC4)cc2)cc1`, the clearance in data set [3] stood at 17 mL/min/kg. Moreover, the half-life in data set [1] was above 41.7 days; in data set [5], 0.1 days. In data set [4], the Vd came out at 2.4 L/kg. Moreover, in data set [6], the hepatocyte CLint came out at 3 µL/min/1e6 cells. The compound also registered a microsomal CLint in data set [7] below 2 µL/min/mg. Moreover, the Stability entry in data set [2] is recorded as “Stable”.

Consider `O=C(NCc1ccncn1)c1ccc(Oc2ccc(C#C[C@@]3(O)CN4CCC3CC4)cc2)cc1`, for which the half-life in data set [1] is above 41.7 days. For the same compound, in data set [2], the Stability entry is on record as “Stable”.

On to `O=C(NCc1ccncn1)c1ccc(Oc2ccc(CCC3(O)CN4CCC3CC4)cc2)cc1` (stereo not given), for which, in data set [1], the half-life was above 41.7 days. In data set [2], the Stability entry is recorded as “Stable”.

For the compound `O=C(NCc1ccncn1)c1ccc(Oc2ccc(/C=C/C3(O)CN4CCC3CC4)cc2)cc1` (stereo not given), the half-life in data set [1] was above 41.7 days. Moreover, the Stability result in data set [2] was “Stable”.

Consider `COC1(C#Cc2ccc(Oc3ccc(C(=O)NCc4ccncn4)cc3)cc2)CN2CCC1CC2` (stereo not given), for which the half-life in data set [1] is above 41.7 days. The Stability result in data set [2] was “Stable”.

As for `O=C(NCc1ccncn1)c1ccc(Oc2ccc(/C=C/C3=CN4CCC3CC4)cc2)cc1`, the half-life in data set [1] was above 41.7 days. For the same compound, in data set [2], the Stability entry is reported as “Stable”.

With `O=C(NCc1ccncc1)c1ccc(Oc2ccc(C#CC3(O)CN4CCC3CC4)cc2)cc1` (racemic), in data set [1], the half-life was above 41.7 days. The Stability entry in data set [2] was “Stable”.

(Values after ChEMBL document CHEMBL1795206, “Selective non zinc binding inhibitors of MMP13” (Bioorg Med Chem Lett, 2011).)
